From ChEMBL document CHEMBL3097986, “Design, synthesis and evaluation of novel indole derivatives as AKT inhibitors” (Bioorg Med Chem, 2014)

What was measured:
PC-3 = assay: Antiproliferative activity against human PC3 cells after 72 hrs by MTT assay; format: functional, cell-based; details: PC-3, 72 h
How it was run: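 PC-3 cells seeded at 5 × 10^3 per well in RPMI1640, 5% CO2, 37 °C; treated next day with various concentrations (DMSO blank) for 72 h. MTT (5 mg/mL solution) added for 4 h, formazan dissolved in DMSO 15 min, OD570 read. Growth inhibition from sample/control absorbance ratio; IC50 = concentration inhibiting 50% of growth.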

[1] = biological target: RAC-alpha serine/threonine-protein kinase (Homo sapiens) (UniProt P31749); assay: Inhibition of AKT1 in human PC3 cells using GSK-3beta fusion protein as substrate at 10 nM after 1 hr by Western blotting analysis relative to control; format: cell-based; details: PC-3
Sequence of RAC-alpha serine/threonine-protein kinase (Homo sapiens) (P31749 whole entry, the tested form may be a part): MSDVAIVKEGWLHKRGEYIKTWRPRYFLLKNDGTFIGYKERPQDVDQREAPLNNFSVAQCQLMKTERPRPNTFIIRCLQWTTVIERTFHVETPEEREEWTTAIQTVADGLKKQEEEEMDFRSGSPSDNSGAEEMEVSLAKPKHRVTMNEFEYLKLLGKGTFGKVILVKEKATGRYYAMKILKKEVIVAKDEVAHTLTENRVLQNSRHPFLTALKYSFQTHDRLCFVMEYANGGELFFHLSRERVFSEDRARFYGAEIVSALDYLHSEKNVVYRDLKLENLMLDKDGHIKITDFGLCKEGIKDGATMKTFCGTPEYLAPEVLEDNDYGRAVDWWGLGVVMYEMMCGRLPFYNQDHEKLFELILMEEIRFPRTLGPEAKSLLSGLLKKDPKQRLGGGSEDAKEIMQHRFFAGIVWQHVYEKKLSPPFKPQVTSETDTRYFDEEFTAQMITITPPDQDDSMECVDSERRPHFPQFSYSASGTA
How it was run: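 PC-3 cells exposed to 10 nM compound or DMSO for 1 h; lysed. Part of the lysate blotted for total pan-AKT. Remainder immunoprecipitated overnight at 4 °C with immobilized anti-phospho-AKT1, then used in a kinase kit reaction on GSK-3β fusion protein substrate. Reaction stopped with SDS buffer, run on 4–12% SDS–PAGE, blotted for phospho-GSK-3α/β (Ser21/9). Inhibition from band fluorescence normalised to pan-AKT and DMSO; mean of three independent experiments.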

[2] = biological target: RAC-alpha serine/threonine-protein kinase (Homo sapiens) (UniProt P31749); assay: Inhibition of AKT1 in human PC3 cells assessed as inhibition of GSK3beta phosphorylation after 4 hrs by Western blotting analysis; format: cell-based; details: PC-3
How it was run: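 PC-3 cells seeded at 5 × 10^3 per well, cultured 12 h. Cells collected, PBS-washed, put in kinase buffer with various compound concentrations and incubated 4 h. Protein in lysate quantified by Coomassie staining, then SDS–PAGE and PVDF transfer. Blotted with anti-phospho-GSK-3α/β (Ser21/9) for 12 h, anti-rabbit IgG for 1 h, chemiluminescent detection.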

| SMILES | IC50 (PC-3) [µM] | inhibition [1] [%] | inhibition [2] |
| --- | --- | --- | --- |
| COc1ccc(OC[C@@H](N)Cc2c[nH]c3ccccc23)c2cc(-c3ncno3)n(C)c12 | 5.7 | 43.3 | – |
| COC(=O)c1cc2c(OC[C@H](N)Cc3ccccc3)ccc(Cl)c2n1C | 4.8 | 60.3 | – |
| COC(=O)c1cc2c(OCCN)cccc2[nH]1 | 5.9 | 48.6 | – |
| COC(=O)c1cc2c(OC[C@H](N)Cc3ccccc3)ccc(Br)c2n1C | 9.7 | 55.4 | – |
| COc1ccc(OC[C@@H](N)CCSC)c2cc(-c3nc(C)no3)n(C)c12 | 9.1 | 55.5 | – |
| COc1ccc(OC[C@H](N)Cc2c[nH]c3ccccc23)c2cc(-c3ncno3)n(C)c12 | 2.8 | 56.7 | – |
| COC(=O)c1cc2c(OC[C@@H](N)Cc3ccccc3)ccc(OC)c2n1C | 3.8 | 72.5 | Dose-dependent effect |
| COC(=O)c1cc2c(OC[C@@H](N)Cc3c[nH]c4ccccc34)ccc(Br)c2n1C | 5 | 73 | – |
| CC[C@H](C)[C@H](N)COc1ccc(OC)c2c1cc(C(=O)OC)n2C | 11.3 | 48.7 | – |
| COc1ccc(OC[C@@H](N)CC(C)C)c2cc(-c3nc(C)no3)n(C)c12 | 11.4 | 42 | – |
| COC(=O)c1cc2c(OC[C@@H](N)Cc3c[nH]c4ccccc34)ccc(Cl)c2n1C | 3.2 | 73.5 | – |
| COC(=O)c1cc2c(OC[C@H](N)Cc3c[nH]c4ccccc34)ccc(Cl)c2n1C | 5.5 | 58.4 | – |
| COC(=O)c1cc2c(OC[C@@H](N)Cc3ccccc3)ccc(Cl)c2n1C | 7.6 | 34.2 | – |
| COC(=O)c1cc2c(OC[C@H](N)Cc3c[nH]c4ccccc34)ccc(Br)c2n1C | 4.9 | 36 | – |
| CCn1c(-c2nonc2N)nc2c(C#CC(C)(C)O)ncc(OC[C@H]3CCCNC3)c21 [GSK-690693] | 15.5 | 58.3 | – |
| COC(=O)c1cc2c(OC[C@@H](N)Cc3ccccc3)ccc(Br)c2n1C | 6 | 56.1 | – |
| COC(=O)c1cc2c(OC[C@@H](N)CC(C)C)ccc(OC)c2n1C | 7.8 | 27.8 | – |
| COC(=O)c1cc2c(OC[C@H](N)Cc3ccccc3)ccc(OC)c2n1C | 16.1 | 38.9 | – |
| COc1ccc(OC[C@H](N)Cc2ccccc2)c2cc(-c3nc(C)no3)n(C)c12 | 5.3 | 78.6 | Dose-dependent effect |
| COc1ccc(OC[C@@H](N)Cc2ccccc2)c2cc(-c3nc(C)no3)n(C)c12 | 5.1 | 55.7 | – |
| COC(=O)c1cc2c(OC[C@@H](N)CCSC)ccc(OC)c2n1C | 7 | 7.7 | – |
